Laboratory results taken from paper PMC7821153 (Chemical Biology & Drug Design, 2020).

Key:
Assay type in all cases: cell-based
[1] = Cellular cytotoxicity, ATP-dependent luminescence assay
In short: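 Cytotoxicity measured by ATP-dependent luminescence, with CC50 derived. Values are from three independent experiments (n = 3), and standard deviations are reported.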

[2] = tested on: WT HIV-1; experiment: Single-round infectivity assay, WT RT vector; details: for EC50: Human immunodeficiency virus 1, read-out: EC50 WT; for TI (therapeutic index): calculated from CC50 and WT EC50
In short: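 Single-round infection with an HIV-1-based vector (pNLNgoMIVR-ΔENV.LUC, Env-deleted, luciferase-carrying) with wild-type RT, used to derive EC50. Therapeutic index is calculated from CC50 (ATP-dependent luminescence assay) and wild-type EC50. Three independent experiments (n = 3), with standard deviations.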

[3] = tested on: HIV-1 NNRTI-resistant mutant L100I; experiment: Single-round infectivity assay, L100I; details: Human immunodeficiency virus 1, read-out: EC50 L100I
In short: (§1)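 Single-round infection with the HIV-1-based vector pNLNgoMIVR-ΔENV.LUC (Env-deleted, luciferase-carrying) bearing the indicated RT mutation(s), used to derive EC50. The mutant vectors are previously described constructs.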

[4] = tested on: HIV-1 NNRTI-resistant mutant K103N; experiment: Single-round infectivity assay, K103N; details: Human immunodeficiency virus 1, read-out: EC50 K103N
In short: as §1

[5] = tested on: HIV-1 NNRTI-resistant mutant E138K; experiment: Single-round infectivity assay, E138K; details: Human immunodeficiency virus 1, read-out: EC50 E138K
In short: as §1

[6] = tested on: HIV-1 NNRTI-resistant mutant Y181C; experiment: Single-round infectivity assay, Y181C; details: Human immunodeficiency virus 1, read-out: EC50 Y181C
In short: as §1

[7] = tested on: HIV-1 NNRTI-resistant mutant Y188L; experiment: Single-round infectivity assay, Y188L; details: Human immunodeficiency virus 1, read-out: EC50 Y188L
In short: as §1

[8] = tested on: HIV-1 NNRTI-resistant mutant H221Y; experiment: Single-round infectivity assay, H221Y; details: Human immunodeficiency virus 1, read-out: EC50 H221Y
In short: as §1

[9] = tested on: HIV-1 NNRTI-resistant mutant K103N/Y181C; experiment: Single-round infectivity assay, K103N/Y181C; details: Human immunodeficiency virus 1, read-out: EC50 K103N/Y181C
In short: as §1

[10] = tested on: HIV-1 NNRTI-resistant mutant M230L; experiment: Single-round infectivity assay, M230L; details: Human immunodeficiency virus 1, read-out: EC50 M230L
In short: as §1

[11] = tested on: HIV-1 NNRTI-resistant mutant L100I/K103N; experiment: Single-round infectivity assay, L100I/K103N; details: Human immunodeficiency virus 1, read-out: EC50 L100I/K103N
In short: as §1

[12] = tested on: HIV-1 NNRTI-resistant mutant K103N/P225H; experiment: Single-round infectivity assay, K103N/P225H; details: Human immunodeficiency virus 1, read-out: EC50 K103N/P225H
In short: as §1

[13] = tested on: HIV-1 NNRTI-resistant mutant V106A/G190A/F227L; experiment: Single-round infectivity assay, V106A/G190A/F227L; details: Human immunodeficiency virus 1, read-out: EC50 V106A/G190A/F227L
In short: as §1

[14] = tested on: HIV-1 RT-resistant mutant K101E; experiment: Single-round infectivity assay, K101E; details: Human immunodeficiency virus 1, read-out: EC50 K101E
In short: as §1

[15] = tested on: HIV-1 DOR-resistant mutant V106A/F227L; experiment: Single-round infectivity assay, V106A/F227L; details: read-out: EC50 V106A/F227L; single-round infection, n = 3
In short: as §1

[16] = tested on: HIV-1 NNRTI-resistant mutant G190S; experiment: Single-round infectivity assay, G190S; details: read-out: EC50 G190S; single-round infection, n = 3
In short: as §1

[17] = tested on: HIV-1 NNRTI-resistant mutant P236L; experiment: Single-round infectivity assay, P236L; details: read-out: EC50 P236L; single-round infection, n = 3
In short: as §1

[18] = tested on: HIV-1 DOR-resistant mutant L234I; experiment: Single-round infectivity assay, L234I; details: read-out: EC50 L234I; single-round infection, n = 3
In short: as §1

[19] = tested on: HIV-1 DOR-resistant mutant V106A/F227L/L234I; experiment: Single-round infectivity assay, V106A/F227L/L234I; details: read-out: EC50 V106A/F227L/L234I; single-round infection, n = 3
In short: as §1

[20] = tested on: HIV-1 RT-resistant mutant D67E; experiment: Single-round infectivity assay, D67E; details: read-out: EC50 D67E; single-round infection, n = 3
In short: as §1

[21] = tested on: HIV-1 RT-resistant mutant K101E/M184I; experiment: Single-round infectivity assay, K101E/M184I; details: read-out: EC50 K101E/M184I; single-round infection, n = 3
In short: as §1

[22] = tested on: HIV-1 RT-resistant mutant K101E/M184V; experiment: Single-round infectivity assay, K101E/M184V; details: read-out: EC50 K101E/M184V; single-round infection, n = 3
In short: as §1

SMILES | CC50 [1] [nM] | EC50 [2] [nM] | TI (therapeutic index) [2] | EC50 [3] [nM] | EC50 [4] [nM] | EC50 [5] [nM] | EC50 [6] [nM] | EC50 [7] [nM] | EC50 [8] [nM] | EC50 [9] [nM] | EC50 [10] [nM] | EC50 [11] [nM] | EC50 [12] [nM] | EC50 [13] [nM] | EC50 [14] [nM] | further results
O=C1Nc2ccc(Cl)cc2[C@@](C#CC2CC2)(C(F)(F)F)O1 [EFV, efavirenz, reference compound] | 36400 ± 1600 | 0.9 ± 0.1 | >25,000 | 5.4 ± 0.9 | 35.8 ± 9.1 | 2.5 ± 0.4 | 1.6 ± 0.1 | 76.8 ± 6.5 | 2.2 ± 0.4 | 36 ± 8.4 | 14.3 ± 2 | 488 ± 50 | 50.4 ± 3.1 | 185 ± 19.8 | 11 ± 1.2 | 
Cc1cc(/C=C/C#N)cc(C)c1Nc1ccnc(Nc2ccc(C#N)cc2)n1 [RPV, rilpivirine, reference compound] |  |  | >25,000 | 0.1 ± 0.03 | 1 ± 0.2 | 1 ± 0.1 | 1.4 ± 0.4 | 2.3 ± 0.2 | 1.3 ± 0.1 | 3.5 ± 0.3 | 1.7 | 2.3 ± 0.2 | 0.6 ± 0.2 | 0.5 ± 0.02 | 2.6 ± 1.6 | EC50 [15]: 0.8 ± 0.1 nM
Cc1cc(/C=C/C#N)cc(C)c1Nc1nc(Nc2ccc3cc(/C=C/C#N)ccc3c2)ncc1N [Compound 8, (E)‐3‐(4‐((5‐amino‐2‐((6‐((E)‐2‐cyanovinyl)naphthalen‐2‐yl)amino)pyrimidin‐4‐yl)amino)‐3,5‐dimethylphenyl)acrylonitrile] | 10800 ± 700 | 6.8 ± 0.6 | 1,588 | 242 ± 35.4 | 121 ± 9.7 | 534 ± 27.1 | 264 ± 15.9 | 3070 | 18.7 ± 2.5 | 1990 |  |  |  |  |  | 
Cn1c(Cn2ccc(C(F)(F)F)c(Oc3cc(Cl)cc(C#N)c3)c2=O)n[nH]c1=O [DOR, doravirine, reference compound] |  |  | >25,000 | 1.1 ± 0.2 | 4.5 ± 2.8 | 13.9 ± 2.4 | 2 ± 0.2 | > 100 | 4.6 ± 1.8 | 11.3 ± 5.9 | 51.1 ± 6.5 | 2 ± 0.8 | 25.3 ± 4.5 | > 100 | 0.4 ± 0.04 | 
Cc1cc(/C=C/C#N)cc(C)c1-n1cnc2cnc(Nc3ccc(/C=C/C#N)cc3)nc21 [Compound 13, (E)‐3‐(4‐((9‐(4‐((E)‐2‐cyanovinyl)‐2,6‐dimethylphenyl)‐9H‐purin‐2‐yl)amino)phenyl)acrylonitrile] | > 250000 | 1.4 ± 0.2 | >25,000 | 28.6 ± 7.6 | 9.3 ± 0.7 | 29.1 ± 1.9 | 92.4 ± 10 | 208 ± 12 | 2.6 ± 0.7 | 323 ± 56.7 | 60 ± 0.9 | 252 ± 21.9 | 29.1 ± 1.6 | 4.7 ± 0.9 | 9.7 ± 1.2 | EC50 [16]: 1.2 ± 0.3 nM; EC50 [17]: 1.1 ± 0.05 nM; EC50 [18]: 1.8 ± 0.4 nM; EC50 [19]: 5.4 ± 1.1 nM; EC50 [20]: 9.5 ± 1.8 nM; EC50 [21]: 7 ± 0.6 nM; EC50 [22]: 3.9 ± 0.6 nM
